The text below walks through data of ChEMBL document CHEMBL1153390, “Substituted terphenyl compounds as the first class of low molecular weight allosteric inhibitors of the luteinizing hormone receptor” (J Med Chem, 2009).

The target of assay [1] is T1, Lutropin-choriogonadotropic hormone receptor (Homo sapiens, UniProt P22888). As to the kind of experiment: Displacement of [3H]Org43553 from human luteinizing hormone receptor expressed in CHOK1 cells at 10 uM by scintillation spectrometry. Format: cell-based. The settings on record: CHO-K1. The method, boiled down:
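Membranes (50 µg protein) from CHO-K1 cells stably expressing human LH receptor incubated 90 min at 30 °C with 4.5 nM [3H]Org 43553 and 10 µM compound. Buffer was 25 mM Tris-HCl pH 7.4, 2 mM MgCl2, 0.1% BSA. Nonspecific binding defined with 10 µM Org 43553. Filtration on GF/B, ice-cold washes, scintillation counting. Result given as % displacement of specific binding, n=2, duplicate.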
Background: In a radioligand displacement assay an active substance lowers the binding of a labelled ligand.

Assay [2] deals with T1, Lutropin-choriogonadotropic hormone receptor. As to the kind of experiment: Displacement of [3H]Org43553 from human luteinizing hormone receptor expressed in CHOK1 cells assessed as increase in radioligand dissociation at 10 uM by scintillation spectrometry relative to control. Format: cell-based. The settings on record: CHO-K1. The method, boiled down:
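Membranes (50 µg protein) from CHO-K1 cells stably expressing human LH receptor preloaded with 4.5 nM [3H]Org 43553 for 90 min at 30 °C in 25 mM Tris-HCl pH 7.4, 2 mM MgCl2, 0.1% BSA. Dissociation then started with 10 µM Org 43553 ± 10 µM compound in 50% DMSO vehicle. Bound label measured after 30 min by GF/B filtration and scintillation counting. Control set at 100%. n=2, duplicate.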

The target is the same in assay [3]. As to the kind of experiment: Antagonist activity at human luteinizing hormone receptor expressed in CHOK1 cells assessed as decrease in recombinant luteinizing hormone activation potency at 10 uM by c-AMP-mediated luciferase assay. The assay is classed as functional, cell-based. The settings on record: CHO-K1. A digest of the protocol: (§1)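 Cells as for the CRE-luciferase assay (human LH receptor, CHO-K1), stimulated 4 h with ten concentrations of recLH, rec-hCG or Org 43553, with or without 10 µM test compound. Luminescence read-out. Shift is the EC50 ratio with/without compound; 1 nM recLH response set 100%. At least three assays in duplicate.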

The target is the same in assay [4]. The experiment in a line: Antagonist activity at human luteinizing hormone receptor expressed in CHOK1 cells assessed as decrease in recombinant human chorionic gonadotropin activation potency at 10 uM by c-AMP-mediated luciferase assay. The assay is classed as functional, cell-based. The settings on record: CHO-K1. The method, boiled down:
as §1

Assay [5] has the same target. The experiment in a line: Antagonist activity at human luteinizing hormone receptor expressed in CHOK1 cells assessed as decrease in Org 43553 activation potency at 10 uM by c-AMP-mediated luciferase assay. The assay is classed as functional, cell-based. The settings on record: CHO-K1. A digest of the protocol: as §1
For assay [6], the target named is T2, Adenosine receptor A1 (Homo sapiens) (UniProt P30542).
T2 sequence (whole entry): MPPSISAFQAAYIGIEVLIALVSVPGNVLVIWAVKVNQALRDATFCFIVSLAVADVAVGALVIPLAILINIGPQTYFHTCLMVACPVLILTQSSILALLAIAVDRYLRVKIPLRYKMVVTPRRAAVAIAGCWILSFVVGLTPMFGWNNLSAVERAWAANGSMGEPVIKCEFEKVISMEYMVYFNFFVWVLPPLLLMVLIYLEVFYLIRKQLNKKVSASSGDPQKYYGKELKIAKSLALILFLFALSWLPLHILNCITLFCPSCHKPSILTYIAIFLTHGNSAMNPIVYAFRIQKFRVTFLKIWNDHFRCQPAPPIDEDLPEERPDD
As to the kind of experiment: Binding affinity to adenosine A1 receptor.

Assay [7] concerns the target Adenosine receptor A2a (Homo sapiens) (UniProt P29274). As to the kind of experiment: Binding affinity to adenosine A2A receptor.
The target in assay [8] is T1, Lutropin-choriogonadotropic hormone receptor. As to the kind of experiment: Displacement of [3H]Org43553 from human luteinizing hormone receptor expressed in CHOK1 cells. The assay is classed as cell-based, CHO-K1. A digest of the protocol: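 CHO-K1 membranes stably expressing human LH receptor, 50 µg protein, in 25 mM Tris-HCl pH 7.4 with 2 mM MgCl2 and 0.1% BSA. Incubated with 4.5 nM [3H]Org 43553 at 30 °C for 90 min, using 10 µM or a range of competitor concentrations. Nonspecific binding defined with 10 µM Org 43553. Read by filtration and scintillation counting; IC50 from nonlinear regression.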

The target is the same in assay [9]. As to the kind of experiment: Displacement of [125I]human chorionic gonadotropin from human luteinizing hormone receptor expressed in CHOK1 cells by gamma counting. Format: cell-based. Particulars: CHO-K1.
The target is the same in assay [10]. The experiment in a line: Displacement of [125I]human chorionic gonadotropin from human luteinizing hormone receptor expressed in CHOK1 cells assessed as increase in radioligand dissociation at 10 uM after 4 hrs by infinite dilution method. Format: cell-based. The settings on record: CHO-K1. The method, boiled down:
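CHO-K1 membranes expressing human LH receptor, prelabelled with 125I-hCG. Dissociation was started by infinite dilution in the presence of 10 µM compound, and bound radioligand was measured after 4 h. t=0 binding set 0% dissociation, nonspecific 100%. At least two assays in triplicate.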

The target is the same in assay [11]. As to the kind of experiment: Agonist activity at human luteinizing hormone receptor expressed in CHOK1 cells assessed as c-AMP-mediated luciferase production at 10 uM. Format: functional, cell-based. The settings on record: CHO-K1.
Assay [12] has the same target. As to the kind of experiment: Agonist activity at human luteinizing hormone receptor expressed in CHOK1 cells assessed as c-AMP-mediated luciferase production. The assay is classed as functional, cell-based, CHO-K1. A digest of the protocol:
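CHO-K1 cells stably expressing human LH receptor and CRE-luciferase, 7.5 × 10^5 cells/mL in DMEM/F12 with insulin and apo-transferrin. Stimulated 4 h, then luciferase read by luminescence. Basal activity set 0%; 1 nM recLH set 100%. Means of at least three assays in duplicate.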

Assay [13] deals with T3, Adenosine receptor A3 (Homo sapiens) (UniProt P0DMS8).
T3 sequence (whole entry): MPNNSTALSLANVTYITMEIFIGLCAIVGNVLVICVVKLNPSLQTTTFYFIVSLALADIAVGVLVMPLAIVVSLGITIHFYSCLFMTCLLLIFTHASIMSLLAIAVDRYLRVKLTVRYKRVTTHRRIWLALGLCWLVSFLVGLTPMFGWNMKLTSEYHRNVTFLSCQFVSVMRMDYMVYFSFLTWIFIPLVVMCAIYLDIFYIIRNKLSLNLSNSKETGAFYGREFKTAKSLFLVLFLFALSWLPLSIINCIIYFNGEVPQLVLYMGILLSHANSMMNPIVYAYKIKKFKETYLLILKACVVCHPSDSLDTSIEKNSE
The experiment in a line: Activity at adenosine A3 receptor assessed as allosteric modulation.

Molecules are shown by their SMILES. pEC50, pIC50: −log10 of the molar value. Activity calls are given as the source filed them. The rule behind the calls is not given here.

T1 sequence (P22888 whole entry): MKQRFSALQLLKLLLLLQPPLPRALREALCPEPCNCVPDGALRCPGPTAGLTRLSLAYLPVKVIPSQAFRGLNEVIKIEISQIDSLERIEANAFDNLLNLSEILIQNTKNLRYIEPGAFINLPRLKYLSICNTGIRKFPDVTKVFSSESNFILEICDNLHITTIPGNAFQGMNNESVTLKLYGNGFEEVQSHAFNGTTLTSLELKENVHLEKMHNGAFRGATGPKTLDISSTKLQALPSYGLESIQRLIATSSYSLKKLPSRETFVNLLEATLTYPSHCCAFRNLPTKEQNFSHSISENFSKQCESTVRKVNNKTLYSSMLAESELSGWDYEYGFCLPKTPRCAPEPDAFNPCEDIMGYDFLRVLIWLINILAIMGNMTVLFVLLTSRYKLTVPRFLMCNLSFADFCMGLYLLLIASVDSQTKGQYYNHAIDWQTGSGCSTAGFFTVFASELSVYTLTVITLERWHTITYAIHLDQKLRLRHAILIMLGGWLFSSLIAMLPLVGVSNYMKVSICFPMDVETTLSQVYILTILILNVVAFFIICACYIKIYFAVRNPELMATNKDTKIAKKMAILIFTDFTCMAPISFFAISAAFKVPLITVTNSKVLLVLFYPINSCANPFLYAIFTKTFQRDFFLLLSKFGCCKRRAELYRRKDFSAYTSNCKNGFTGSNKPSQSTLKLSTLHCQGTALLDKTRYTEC
Sequence of Adenosine receptor A2a (Homo sapiens) (P29274 whole entry): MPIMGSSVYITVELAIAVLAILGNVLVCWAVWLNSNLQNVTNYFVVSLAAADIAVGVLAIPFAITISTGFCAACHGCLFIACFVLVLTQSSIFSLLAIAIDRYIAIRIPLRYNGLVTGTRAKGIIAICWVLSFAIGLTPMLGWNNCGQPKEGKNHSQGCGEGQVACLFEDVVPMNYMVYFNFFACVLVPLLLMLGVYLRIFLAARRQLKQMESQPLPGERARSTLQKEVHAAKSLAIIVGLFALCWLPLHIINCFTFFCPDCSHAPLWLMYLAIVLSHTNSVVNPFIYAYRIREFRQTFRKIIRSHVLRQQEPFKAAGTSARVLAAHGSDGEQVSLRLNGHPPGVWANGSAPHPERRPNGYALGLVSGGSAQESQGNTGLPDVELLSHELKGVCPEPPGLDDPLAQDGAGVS

Turning to `O=C(NC1CCCC1)Oc1cccc(-c2ccccc2)c1`, the Activity in [1] turned out to be 81%; in assay [2], 75%. In addition, the result in assay [3], in assay [4] and in assay [5] was Active.
`CC(C)(C)NC(=O)Oc1cc(-c2ccccc2)cc(-c2ccccc2)c1`: the Activity in [1] is 68%; in [2] it was 82%.
Regarding `Cc1ccc(-c2cc(OC(=O)NC3CCCC3)cc(-c3ccc(C)cc3)c2)cc1`, the values for the Activity in assay [1] and in [2] were 62% and 59%, respectively.
For `CCCCCNC(=O)Oc1cc(-c2ccccc2)cc(-c2ccccc2)c1` the same measures were 30% and 80%.
Regarding `Oc1cc(-c2ccccc2)cc(-c2ccccc2)c1`, the Activity in assay [1] is -2%; in assay [2] it was 27%.
Take `c1ccc(Cn2cnc3c(-c4ccccc4)cc(-c4ccccc4)nc32)cc1`: the Activity in [2] came out at 16%.
As to `O=C(NC1CCCCC1)Oc1cc(-c2ccccc2)cc(-c2ccccc2)c1`, the Activity in assay [1] worked out at 83%; in assay [2] it was 51%.
For `CCNC(=O)Oc1cc(-c2ccccc2)cc(-c2ccccc2)c1` the same measures were -1% and 61%.
Take `COc1ccc(-c2cc(OC(=O)NC3CCCC3)cc(-c3ccc(OC)cc3)c2)cc1`: the results for the Activity in assay [1] and in assay [2] were 17% and 31%, respectively.
Turning to `COc1ccc(-c2cc(OC(=O)NC3CCCC3)cc(-c3ccccc3)c2)cc1`, the figures for the Activity in assay [1] and in assay [2] were 67% and 83%, respectively.
With `O=C(Nc1cc(-c2ccccc2)cc(-c2ccccc2)c1)NC1CCCC1`, the Activity in assay [1] was 49%; in assay [2], 70%.
On to `N#Cc1c(N)cc(-c2ccccc2)cc1-c1cccs1`, for which, in assay [2], the Activity came out at 29%.
As to `O=C(Nc1cc(-c2ccccc2)cc(-c2ccccc2)c1)C1CCCC1`, the Activity stood at 30% in [1] and 56% in assay [2].
As to `O=C(Oc1cc(-c2ccccc2)cc(-c2ccccc2)c1)C1CCCC1`, the Activity stood at 9% in [1] and 41% in assay [2].
Regarding `CCCCNC(=O)Oc1cc(-c2ccccc2)cc(-c2ccccc2)c1`, the Activity in assay [1] was 61%; in [2], 65%.
As for `CC(C)NC(=O)Oc1cc(-c2ccccc2)cc(-c2ccccc2)c1`, the Activity in assay [1] is 14%; in assay [2] it was 55%.
In the case of `COc1ccc(C(=O)Nc2nc(-c3ccccc3)cc(-c3ccccc3)n2)cc1`, the Activity in assay [2] was 42%.
Take `O=C(NC1CCCC1)Oc1cc(-c2ccccc2)cc(-c2ccc(Cl)c(Cl)c2)c1`: the Activity in assay [1] turned out to be 69%; in assay [2] it was 64%.
On to `O=C(NC1CCCC1)Oc1cc(-c2ccc(Cl)cc2)cc(-c2ccc(Cl)cc2)c1`, for which the Activity in assay [1] was found to be 55%.
Take `O=C(NC1CCCC1)Oc1cc(-c2ccccc2)cc(-c2ccc(Cl)cc2)c1`: the Activity in assay [1] turned out to be 77%; in [2], 71%.
On to `O=C(NC1CCCC1)Oc1cc(-c2ccc(Cl)c(Cl)c2)cc(-c2ccc(Cl)c(Cl)c2)c1`, for which the Activity in [1] turned out to be 7%.
As to `Nc1cc(-c2ccccc2)cc(-c2ccccc2)c1`, the Activity in assay [1] is 9%; in assay [2] it was 42%.
On the same counts, the results for `CCCNC(=O)Oc1cc(-c2ccccc2)cc(-c2ccccc2)c1` are 47% and 72%.
In the case of `Cc1ccc(-c2cc(OC(=O)NC3CCCC3)cc(-c3ccccc3)c2)cc1`, the Activity in assay [1] turned out to be 72%; in [2], 102%. In addition, the result in assay [3] and in assay [5] was Active.
As to `COc1ccc(NC(=O)Oc2cc(-c3ccccc3)cc(-c3ccccc3)c2)cc1`, the Activity turned out to be 58% in [1] and 35% in [2].
Take `O=C(Nc1ccccc1)Oc1cc(-c2ccccc2)cc(-c2ccccc2)c1`: the result in assay [6] and in assay [7] was inactive. For the same compound, the Activity in [1] stood at 28%; in [2], 79%.
As to `O=C(NC1CCCC1)Oc1cc(-c2ccccc2)cc(-c2ccccc2)c1`, the Activity in assay [1] is 91%; in assay [2] it was 88%; in [8] (CHO-K1) it was “Dose-dependent effect”; in [11] it was 31%. Also, in [8], the pIC50 (as a rule, the negative decadic logarithm of the IC50, by convention in mol/L) was 5.64. Moreover, the outcome in assay [9] and in assay [13] was inactive. In addition, the result in assay [10] was Active. Also, the fold change (FC) in assay [3] came out at 3; in [4] it was 3; in assay [5] it was 2. In [12], the pEC50 – broadly, the negative decadic logarithm of the EC50, by convention in mol/L – was 5.80.
For `O=C(Nc1ccc(Cl)cc1)Oc1cc(-c2ccccc2)cc(-c2ccccc2)c1`, the results for the Activity in [1] and in assay [2] were 9% and 19%, respectively.
